Only some compounds are listed: those with a hit (about 27% of all), similar ones and a draw of the others.
Cav3 T inh – Cav3.2 calcium influx blockers – cell-based, Fluo-4 calcium fluorescence, FDSS, MLSMR library, primary screen; Voltage-dependent T-type calcium channel subunit alpha-1H (Homo sapiens), O95180; Cav3.2-expressing cells; hits give low values; B-score at 10 µM; 100,000 tested, 4% active;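 active = single-dose well whose peak fluorescence ratio is a statistical outlier from its plate by either plate-standardised score or position-corrected B-score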
Target sequence (O95180 whole entry, looked up): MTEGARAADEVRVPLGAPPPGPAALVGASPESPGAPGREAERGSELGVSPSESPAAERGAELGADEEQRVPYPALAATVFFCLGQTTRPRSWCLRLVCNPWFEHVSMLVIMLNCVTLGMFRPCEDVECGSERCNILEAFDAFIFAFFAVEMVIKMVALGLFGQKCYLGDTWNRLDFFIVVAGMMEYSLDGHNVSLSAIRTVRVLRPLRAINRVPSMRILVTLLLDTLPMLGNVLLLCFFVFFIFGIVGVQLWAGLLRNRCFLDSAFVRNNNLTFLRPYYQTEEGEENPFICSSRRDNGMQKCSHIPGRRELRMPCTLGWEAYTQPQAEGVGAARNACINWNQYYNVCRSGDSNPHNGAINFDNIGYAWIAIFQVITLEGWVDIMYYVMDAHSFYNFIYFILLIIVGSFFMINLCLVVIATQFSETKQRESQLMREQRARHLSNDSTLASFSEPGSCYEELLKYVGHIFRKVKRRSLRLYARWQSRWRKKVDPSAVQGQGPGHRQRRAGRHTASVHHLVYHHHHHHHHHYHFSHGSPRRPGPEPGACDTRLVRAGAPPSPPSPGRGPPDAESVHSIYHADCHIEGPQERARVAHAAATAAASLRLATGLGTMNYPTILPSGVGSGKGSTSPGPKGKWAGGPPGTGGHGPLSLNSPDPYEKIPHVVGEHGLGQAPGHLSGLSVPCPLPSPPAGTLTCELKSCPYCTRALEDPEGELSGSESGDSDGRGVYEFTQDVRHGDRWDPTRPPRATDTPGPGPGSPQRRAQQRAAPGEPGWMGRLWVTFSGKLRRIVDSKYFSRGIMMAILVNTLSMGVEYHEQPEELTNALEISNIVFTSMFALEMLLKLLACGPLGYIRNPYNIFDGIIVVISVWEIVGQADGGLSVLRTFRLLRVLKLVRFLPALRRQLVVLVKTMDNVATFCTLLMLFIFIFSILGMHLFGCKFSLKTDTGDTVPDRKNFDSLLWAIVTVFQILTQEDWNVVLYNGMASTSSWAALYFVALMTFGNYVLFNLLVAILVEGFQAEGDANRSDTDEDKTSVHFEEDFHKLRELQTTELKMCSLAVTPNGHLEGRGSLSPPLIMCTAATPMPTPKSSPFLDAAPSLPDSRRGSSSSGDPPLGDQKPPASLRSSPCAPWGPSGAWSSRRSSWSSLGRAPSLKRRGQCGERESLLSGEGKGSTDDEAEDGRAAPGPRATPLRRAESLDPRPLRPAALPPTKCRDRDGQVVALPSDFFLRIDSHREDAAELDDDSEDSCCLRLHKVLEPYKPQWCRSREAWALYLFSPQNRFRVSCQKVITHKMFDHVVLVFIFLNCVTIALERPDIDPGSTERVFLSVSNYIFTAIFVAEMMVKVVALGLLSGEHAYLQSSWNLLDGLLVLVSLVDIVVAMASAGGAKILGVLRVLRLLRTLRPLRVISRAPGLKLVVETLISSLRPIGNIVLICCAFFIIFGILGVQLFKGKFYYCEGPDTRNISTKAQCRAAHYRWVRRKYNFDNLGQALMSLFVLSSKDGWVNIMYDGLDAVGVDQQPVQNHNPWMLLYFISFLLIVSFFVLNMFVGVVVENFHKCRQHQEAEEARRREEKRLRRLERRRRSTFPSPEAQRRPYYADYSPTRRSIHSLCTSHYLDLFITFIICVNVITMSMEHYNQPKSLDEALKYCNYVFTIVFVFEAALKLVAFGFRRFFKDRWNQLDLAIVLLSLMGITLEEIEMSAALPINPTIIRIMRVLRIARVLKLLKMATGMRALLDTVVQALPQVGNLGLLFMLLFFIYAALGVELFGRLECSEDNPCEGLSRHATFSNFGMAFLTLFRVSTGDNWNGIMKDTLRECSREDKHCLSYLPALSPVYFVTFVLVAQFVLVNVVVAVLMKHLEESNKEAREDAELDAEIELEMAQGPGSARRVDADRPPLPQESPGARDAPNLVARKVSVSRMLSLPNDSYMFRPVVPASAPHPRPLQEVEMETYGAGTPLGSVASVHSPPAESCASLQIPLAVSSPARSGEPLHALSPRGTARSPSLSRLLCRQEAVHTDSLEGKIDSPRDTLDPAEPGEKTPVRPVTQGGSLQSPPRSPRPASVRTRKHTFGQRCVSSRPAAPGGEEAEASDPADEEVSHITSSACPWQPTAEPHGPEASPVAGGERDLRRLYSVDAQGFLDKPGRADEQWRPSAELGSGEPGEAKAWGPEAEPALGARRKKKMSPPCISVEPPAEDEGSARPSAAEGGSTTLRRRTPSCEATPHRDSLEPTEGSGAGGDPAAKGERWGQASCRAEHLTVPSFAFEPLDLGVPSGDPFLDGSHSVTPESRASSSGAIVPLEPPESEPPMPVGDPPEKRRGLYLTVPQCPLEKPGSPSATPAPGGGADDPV
CYP2C9 activ – human CYP2C9 activators, primary screen, biochemical, luminescence; AID 1024, 2008; 96,000 tested, 1.4% active; activation factor at 5 µM; recombinant CYP2C9, luciferin-H conversion; hits give high values; factor 1 = untreated enzyme, 0 = blocked;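 active = activation factor of 2 or more for CYP2C9 at a 5 µM dose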;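 note: 0 = sulfaphenazole-blocked wells and 1 = vehicle-only wells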
CYP2C19 inh – blockers of cytochrome P450 2C19 activity – biochemical, luminescence, ADME assay, primary screen | CYP2C19 Supersomes, luciferin-H EGE luminescence, 30 min | inhibition, % at 5 µM | 96,000 tested, 21% active | AID 778, 2007;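 active = CYP2C19 inhibition above a set limit at 5 µM in the primary screen, cut at about 50% in these data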;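 note: plate controls were negative control wells for no effect and 2.5 mM tranylcypromine positive control for full effect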
CYP2C19 act – human CYP2C19 activators, primary screen, biochemical, luminescence | Cytochrome P450 2C19 (Homo sapiens), P33261 | recombinant CYP2C19, luciferin-H EGE luminescence; hits give high values; 0 = fully inhibited enzyme, 1 = untreated enzyme | activation factor at 5 µM | 96,000 tested, under 10 active | AID 1025, 2008;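 active = activation factor of at least 2 at 5 µM in the primary screen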;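 note: 0 = wells with 2.5 mM tranylcypromine and 1 = vehicle-only wells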
Rev-RRE block – HIV-1 Rev-RRE binding inhibitors, primary screen, biochemical, FRET, protein-RNA interaction; AID 704, 2007; inhibition, % at 8 µM; Rev peptide-RRE RNA binding; P05866; 97,000 tested, 0.79% active;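 active = inhibition above the screen-wide mean plus 3 SD, cut at about 35% in these data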;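 note: 0% = median DMSO wells and 100% = median Neomycin B control wells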
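Assay system: labelled RRE RNA duplex and labelled Rev peptide / Medium: HEPES pH 7.5 salt buffer with EDTA / Reagent: labelled Rev peptide / Schedule: 5 + 15 min at 25 °C / Signal: FRET, excitation 480 nm, emission 540 nm donor and 671 nm acceptor / Benchmarks: DMSO and neomycin B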
CYP2C9 inhib – blockers of cytochrome P450 2C9 activity – biochemical, luminescence, ADME assay, primary screen | inhibition, % at 5 µM | AID 777, 2007 | 96,000 tested, 20% active | P11712 | CYP2C9 Supersomes, luciferin-H conversion;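 active = blocking of liver enzyme CYP2C9 beyond about 50% at 5 µM, limit read from the data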
Numbers without * were called inactive; . = not tested or not shown.

SMILES	Cav3 T inh	CYP2C9 activ	CYP2C19 inh	CYP2C19 act	Rev-RRE block	CYP2C9 inhib
COc1cc(CNCCSc2nnnn2C)cc(OC)c1OC	0.36	1	57*	0.4	7	4
O=C(c1ccc(Br)o1)N1CCN=C1SCc1cccc(F)c1	-1.3	0.4	91*	0.1	1	59*
Cc1ccc(C(=O)/C=C/c2ccc(Br)cc2)o1	0.53	0.9	13	0.9	-3	8
COc1ccc(C(=O)Nn2c(SCc3ccc([N+](=O)[O-])cc3)nc3ccccc3c2=O)cc1	-2.9	0.2	34	0.7	3	84*
Cc1ccc(S(=O)(=O)N2CCN(c3nc(C(C)C)c4c(c3C#N)CC(C)(C)OC4)CC2)cc1	-2.6	0.1	68*	0.3	9	95*
COC(=O)[C@@]1(Cc2ccccc2)[C@H]2c3cc(C(=O)N4CCCC4)n(Cc4ccsc4Br)c3C[C@H]2CN1C(=O)c1ccccc1	-0.49	.	.	.	.	.
CCOc1ccc(N(CC(=O)Nc2ccccc2C(=O)NCc2ccco2)S(C)(=O)=O)cc1	-0.63	0.3	23	0.8	6	70*
O=c1c2c3c(sc2n2c(=S)[nH]nc2n1Cc1ccccc1)CN(Cc1ccccc1)CC3	.	.	.	.	-3	.
CC(/C=C/c1ccccc1)=N\NC(N)=S	0.17	0.9	19	0.8	-2	14
CCC(C)NC(=O)CC(NS(=O)(=O)c1ccc(Cl)cc1)c1ccco1 (configuration not stated)	-0.015	0.8	75*	0.3	3	20
C=CCn1c(N)c(C(=O)OCC)sc1=S	0.0038	0.6	10	0.9	4	41
CC(C)N(C(=O)Cn1c(SCC(=O)NCc2ccc3c(c2)OCO3)nc2ccccc21)C(C)C	1.9	.	.	.	4	.
Cc1ccc(NC2CC(=O)N(c3ccc(N4CCCCC4)cc3)C2=O)cc1 (configuration not stated)	0.033	1.1	-19	1.2	9	-7
CCOc1ccc(OCC)c(C2C(C#N)=C(N)N(c3cccnc3)C3=C2C(=O)CC(C)(C)C3)c1 (configuration not stated)	-0.012	1	-14	1.1	-1	1
CCOC(=O)NC1(NC2CCCCC2)Oc2ccccc2O1	-3.7	0.4	34	0.7	2	57*
C[C@H]1CCC[C@@]2(O[C@H](CCO)C[C@H](O)[C@H]2O)O1	0.55	.	.	.	.	.
CCC(=O)Nc1cc(-c2nn(C)c(=O)c3ccccc23)ccc1N1CCCCC1	0.42	0.2	37	0.6	4	81*
COc1ccc(Cl)cc1NC(=O)C(C)N1CCN(C/C=C/c2ccccc2)CC1 (configuration not stated)	1.7	0.1	97*	0	10	91*
C=CCNc1nc(-c2ccc(OC)cc2OC)cs1	-1.5	1.1	57*	0.4	5	-8
Cc1cc(=O)[nH]c(SCc2nc3ccccc3s2)n1	.	0.8	38	0.6	5	20
CCOC(=O)N1CCC(Nc2ncnc3c2cnn3-c2ccc(C)cc2C)CC1	2.4	0.4	44	0.6	8	58*
Cc1cccc(C)c1NC(=O)c1c(C)nn(-c2ccccc2)c1Cl	3.3	0.6	51*	0.5	0	44
Cc1nn(CC(=O)Nc2ccc3c(c2)oc2ccccc23)c(=O)c2ccccc12	.	1	40	0.6	0	1
O=C1Nc2cc3c(cc2Sc2ccccc21)OCCO3	-0.49	1.1	26	0.7	-3	-6
CCC(=O)N(CCC(c1ccccc1)c1ccco1)Cc1cccs1 (configuration not stated)	-9.4*	0.3	36	0.6	-3	69*
SMILES	Cav3 T inh	CYP2C9 activ	CYP2C19 inh	CYP2C19 act	Rev-RRE block	CYP2C9 inhib
Nc1nnnn1/N=C/c1ccccc1OCc1ccc(Cl)cc1Cl	-0.24	1	-11	1.1	8	5
Clc1ccc(Cn2cc(Br)cn2)cc1Cl	.	0.6	72*	0.3	5	39
CCCOc1ccc(C2C(C(=O)c3ccc(C)o3)=C(O)C(=O)N2Cc2cccnc2)cc1 (configuration not stated)	-2.7	0.4	-10	1.1	2	59*
CCCN1C=CC(=C2C(=O)c3ccccc3C2=O)C=C1	1.5	0.4	76*	0.2	.	58*
Cc1cc(=O)c2ccccc2s1	1.8	1.1	28	0.7	6	-13
CCCCCn1c(CN(C)Cc2ccccc2)nc2c1c(=O)n(C)c(=O)n2C	-2.9	0	82*	0.2	-2	100*
COc1ccc(CC2NCCC3=CC(=O)CCC32)cc1O (configuration not stated)	1.1	.	.	.	.	.
O=C(O)C1=C[C@@H](c2coc3ccccc3c2=O)C[C@@H](OCCCCO)O1	0.36	.	.	.	.	.
COCCn1c(SCC(=O)Nc2sc(C)c(C)c2C#N)nnc1C(C)C	-0.15	0.1	80*	0.2	2	92*
O=c1[nH]c2cc3c(cc2cc1CN(CC1CCCO1)S(=O)(=O)c1ccccc1)OCCO3 (configuration not stated)	1.2	0.7	9	0.9	.	25
Cc1c(NC(=O)C2CCCN2S(=O)(=O)c2cccc3nsnc23)cccc1C(=O)O (configuration not stated)	-0.17	0.8	-8	1.1	3	21
COCOc1cc(O)c(C(=O)/C=C/c2ccccc2)c(OCOC)c1	0.58	.	.	.	.	.
CCCSc1nc(=O)n2cccc(C)c2n1	0.65	0.8	0	1	6	19
COc1ccc(O)c(C(=O)c2cnc3onc(C)c3c2)c1	-1.8	0.6	83*	0.2	6	38
CCOC(=O)C1=C(C)N=C(/N=C/N(C)C)SC1c1ccccc1 (configuration not stated)	-0.47	0.5	71*	0.3	.	48
Cc1cc(C)nc(NS(=O)(=O)c2ccc(NC(=O)CCN3C(=O)c4ccccc4C3=O)cc2)n1	-0.52	0.9	0	1	.	7
Nc1nc(SCCN2C(=O)c3ccccc3C2=O)n[nH]1	1.9	0.9	-12	1.1	13	6
c1cc(-c2noc(CCC3CCCC3)n2)ccn1	0.32	0	99*	0	-1	96*
